Experimental data as given in ChEMBL document CHEMBL1144477, “Design, synthesis and cytotoxic properties of novel 1-[4-(2-alkylaminoethoxy)phenylcarbonyl]-3,5-bis(arylidene)-4-piperidones and related compounds” (Eur J Med Chem, 2007).

Assays:
[1] = Cytotoxicity against human Molt4/C8 cells; format: cell-based; conditions: MOLT-4
Summary of the method: (§1)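 Human Molt 4/C8 and CEM T-lymphocytes and murine L1210 cells were each exposed to at least three compound concentrations at 37 °C for 48 h. Growth inhibition was then measured, and IC50 values were derived from it.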

CCRF-CEM = assay: Cytotoxicity against human CEM cells; format: cell-based; summary of the method: as §1
L1210 = assay: Cytotoxicity against […] mouse L1210 cells; format: cell-based; summary of the method: as §1
HCT-15 = assay: Cytotoxicity against human HCT15 cells; format: cell-based
HCT-116 = assay: Cytotoxicity against human HCT116 cells; format: cell-based
KM12 = assay: Cytotoxicity against human KM12 cells; format: cell-based
SW-620 = assay: Cytotoxicity against human SW620 cells; format: cell-based
K562 = assay: Cytotoxicity against human K562 cells; format: cell-based
[2] = Cytotoxicity against human RPMI8226 cells; format: cell-based; conditions: RPMI-8226
[3] = Cytotoxicity against human HL60 (TB) cells; format: cell-based; conditions: HL-60
[4] = Cytotoxicity against human NCI49 cell lines; format: cell-based
COLO 205 = assay: Cytotoxicity against human COLO205 cells; format: cell-based
HCC 2998 = assay: Cytotoxicity against human HCC2998 cells; format: cell-based
HepG2 = assay: Induction of apoptosis in human HepG2 cells at 20 uM by TUNEL assay; format: functional
Summary of the method: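 HepG2 cells (ATCC) were kept in DMEM with 10% fetal calf serum and penicillin G/streptomycin/amphotericin B, at 37 °C in humidified 5% CO2. Cells on chambered slides were treated with the compound; controls had no addition or DMSO only. After 48 h, cells were fixed, permeabilized and TUNEL-stained (fluorescein). Labelled apoptotic cells were counted by fluorescence microscopy and reported as a percentage.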

SR = assay: Cytotoxicity against human SR cells; format: cell-based

CCN(CC)CCOc1ccc(C(=O)N2C/C(=C\c3ccc(C)cc3)C(=O)/C(=C/c3ccc(C)cc3)C2)cc1
IC50 [1]: 1320 nM
IC50 (CCRF-CEM): 1330 nM
IC50 (L1210): 2.28 µM

Cc1ccc(/C=C2\CN(C(=O)c3ccc(OCCN4CCCCC4)cc3)C/C(=C\c3ccc(C)cc3)C2=O)cc1
IC50 (HCT-15): 1070 nM
IC50 (HCT-116): 1580 nM
IC50 (KM12): 148 nM
IC50 (SW-620): 339 nM
IC50 (K562): 0.589 µM
IC50 [2]: 123 nM
IC50 [3]: 933 nM
IC50 [4]: 1380 nM
IC50 [1]: 910 nM
IC50 (CCRF-CEM): 1140 nM
IC50 (L1210): 5.14 µM
IC50 (COLO 205): 6.92 µM

CCN(CC)CCOc1ccc(C(=O)O)cc1
IC50 (HCC 2998): 2000 nM
IC50 [1]: > 500000 nM
IC50 (CCRF-CEM): > 500000 nM
IC50 (L1210): > 500 µM

Cl.O=C1/C(=C/c2ccc(Cl)cc2)CN(C(=O)c2ccc(OCCN3CCOCC3)cc2)C/C1=C\c1ccc(Cl)cc1
IC50 (HCT-15): 2190 nM
IC50 (HCT-116): 7250 nM
IC50 (KM12): 2290 nM
IC50 (SW-620): 1450 nM
IC50 (HCC 2998): < 5 nM
IC50 (K562): 6.76 µM
IC50 [2]: 132 nM
IC50 [3]: 5500 nM
Activity (HepG2): 29.25%
IC50 [4]: < 562 nM
IC50 [1]: 18800 nM
IC50 (CCRF-CEM): 8260 nM
IC50 (L1210): 81.4 µM

CCN(CC)CCOc1ccc(C(=O)N2C/C(=C\c3ccc([N+](=O)[O-])cc3)C(=O)/C(=C/c3ccc([N+](=O)[O-])cc3)C2)cc1
IC50 [1]: 310 nM
IC50 (CCRF-CEM): 340 nM
IC50 (L1210): 3.63 µM

CN(C)CCOc1ccc(C(=O)N2C/C(=C\c3ccc([N+](=O)[O-])cc3)C(=O)/C(=C/c3ccc([N+](=O)[O-])cc3)C2)cc1
IC50 [1]: 314 nM
IC50 (CCRF-CEM): 319 nM
IC50 (L1210): 5.19 µM

O=C1/C(=C/c2ccc([N+](=O)[O-])cc2)CN(C(=O)c2ccc(OCCN3CCCCC3)cc2)C/C1=C\c1ccc([N+](=O)[O-])cc1
IC50 [1]: 330 nM
IC50 (CCRF-CEM): 315 nM
IC50 (L1210): 4.74 µM

O=C1/C(=C/c2ccccc2)CN(C(=O)c2ccc(OCCN3CCCCC3)cc2)C/C1=C\c1ccccc1
IC50 [1]: 1480 nM
IC50 (CCRF-CEM): 1160 nM
IC50 (L1210): 8.4 µM

CN(C)CCOc1ccc(C(=O)N2C/C(=C\c3ccccc3)C(=O)/C(=C/c3ccccc3)C2)cc1
IC50 [1]: 580 nM
IC50 (CCRF-CEM): 1240 nM
IC50 (L1210): 10.2 µM

CCN(CC)CCOc1ccc(C(=O)N2C/C(=C\c3ccc(Cl)cc3)C(=O)/C(=C/c3ccc(Cl)cc3)C2)cc1
IC50 [1]: 18300 nM
IC50 (CCRF-CEM): 12300 nM
IC50 (L1210): 47.3 µM

Cc1ccc(/C=C2\CN(C(=O)c3ccc(OCCN(C)C)cc3)C/C(=C\c3ccc(C)cc3)C2=O)cc1
IC50 (HCT-15): 912 nM
IC50 (HCT-116): 1380 nM
IC50 (KM12): 776 nM
IC50 (SW-620): 562 nM
IC50 (HCC 2998): 229 nM
IC50 (K562): 1.82 µM
IC50 [2]: 224 nM
IC50 [3]: 1320 nM
IC50 (SR): 479 nM
IC50 [4]: 1150 nM
IC50 [1]: 1390 nM
IC50 (CCRF-CEM): 884 nM
IC50 (L1210): 7.14 µM
IC50 (COLO 205): 1.02 µM

O=c1[nH]cc(F)c(=O)[nH]1 [FLUOROURACIL]
IC50 (HCT-15): 6610 nM
IC50 (HCT-116): 2040 nM
IC50 (KM12): 7940 nM
IC50 (SW-620): 18600 nM
IC50 (HCC 2998): 5750 nM
IC50 (K562): 126 µM
IC50 [2]: 3550 nM
IC50 [3]: 85100 nM
IC50 (SR): 60300 nM
IC50 [4]: > 29500 nM
IC50 (COLO 205): 3.39 µM

N[C@@H](Cc1ccc(N(CCCl)CCCl)cc1)C(=O)O [MELPHALAN]
IC50 (HCT-116): 30200 nM
IC50 (KM12): 43700 nM
IC50 (SW-620): 38900 nM
IC50 (HCC 2998): 41700 nM
IC50 (K562): 43.7 µM
IC50 [2]: 66100 nM
IC50 [3]: 2040 nM
IC50 (SR): 1860 nM
IC50 [4]: 26900 nM
IC50 (COLO 205): 66.1 µM
